ChEMBL document CHEMBL4266051, “Diterpenoids from Euphorbia dulcis with Potassium Ion Channel Inhibitory Activity with Selective G Protein-Activated Inwardly Rectifying Ion Channel (GIRK) Blocking Effect” (J Nat Prod, 2018)

Key:
Type in all cases: cell-based
[1] = target: T1, hERG (KCNH2) (Homo sapiens, UniProt Q12809); test: Inhibition of human ERG expressed in HEK293 cells at 1 uM by automated patch clamp method relative to control; conditions: HEK293 cells that express hERG
Method in brief: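 Automated whole-cell patch clamp in HEK-293 cells stably transfected with hERG (Kv11.1) cDNA. Increasing concentrations (1 and 10 μM) applied, two cells each. Current amplitude inhibition expressed as %, means ± SEM. 10 μM amitriptyline used as reference blocker.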

[2] = target: T1, hERG (KCNH2); test: Inhibition of human ERG expressed in HEK293 cells at 10 uM by automated patch clamp method relative to control; conditions: HEK293 cells that express hERG
[3] = target: T2, Kir3.1/Kir3.4 (Homo sapiens) (UniProt P48549+P48544); test: (§1) Inhibition of GIRK-1/4 channel (unknown origin) expressed in HEK293 cells by automated patch clamp method
Method in brief: (§2)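 Whole-cell currents by automated patch clamp in HEK-293 cells stably expressing GIRK1/4 (Kir3.1/3.4). Screening at 1 and 10 μM on two or three cells. Concentration-response at four concentrations (0.3, 1, 3, 10 μM) on five or six cells, used for IC50. Currents corrected to the K+-free external solution as baseline. Means ± SEM.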

[4] = target: T3, Kir3.1/Kir3.4 (Homo sapiens, UniProt P48544+P48549); test: as §1; method in brief: as §2
T3 sequence (P48549 whole entry): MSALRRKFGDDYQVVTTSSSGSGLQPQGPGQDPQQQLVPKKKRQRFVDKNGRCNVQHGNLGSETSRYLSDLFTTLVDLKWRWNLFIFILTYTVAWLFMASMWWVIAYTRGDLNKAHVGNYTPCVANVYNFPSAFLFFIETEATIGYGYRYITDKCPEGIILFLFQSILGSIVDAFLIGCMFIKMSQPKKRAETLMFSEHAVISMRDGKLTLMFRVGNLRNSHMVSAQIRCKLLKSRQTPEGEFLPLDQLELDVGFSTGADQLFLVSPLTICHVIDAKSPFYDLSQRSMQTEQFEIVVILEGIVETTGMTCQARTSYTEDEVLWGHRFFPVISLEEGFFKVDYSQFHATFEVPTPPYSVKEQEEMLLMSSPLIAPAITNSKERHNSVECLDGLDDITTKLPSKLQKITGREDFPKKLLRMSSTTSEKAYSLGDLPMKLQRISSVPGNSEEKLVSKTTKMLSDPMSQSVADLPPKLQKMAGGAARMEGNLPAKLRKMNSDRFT
T3 sequence (P48544 whole entry): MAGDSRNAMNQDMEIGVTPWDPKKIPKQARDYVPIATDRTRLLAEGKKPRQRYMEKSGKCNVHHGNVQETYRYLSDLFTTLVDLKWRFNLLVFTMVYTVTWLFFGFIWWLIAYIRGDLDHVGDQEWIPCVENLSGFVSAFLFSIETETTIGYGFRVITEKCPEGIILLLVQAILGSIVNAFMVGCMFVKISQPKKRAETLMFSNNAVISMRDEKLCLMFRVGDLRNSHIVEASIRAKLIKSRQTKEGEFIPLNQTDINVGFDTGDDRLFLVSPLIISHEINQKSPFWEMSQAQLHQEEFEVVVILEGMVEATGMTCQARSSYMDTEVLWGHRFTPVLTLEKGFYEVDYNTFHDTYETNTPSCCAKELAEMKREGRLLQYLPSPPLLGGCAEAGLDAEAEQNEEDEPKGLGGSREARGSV

[5] = target: T2, Kir3.1/Kir3.4 (Homo sapiens); test: Inhibition of GIRK-1/4 channel (unknown origin) expressed in HEK293 cells at 10 uM by automated patch clamp method relative to control
Method in brief: (§3)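 HEK-293 cells stably expressing GIRK1/4 (Kir3.1/3.4) K+ channels; whole-cell currents recorded by automated patch clamp. Compounds screened at 1 and 10 μM, two or three cells per condition. Current values corrected using the current measured in K+-free external solution as baseline. Inhibition expressed as % of GIRK current; mean ± SEM, n = 2–3.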

[6] = target: T2, Kir3.1/Kir3.4 (Homo sapiens); test: Inhibition of GIRK-1/4 channel (unknown origin) expressed in HEK293 cells at 1 uM by automated patch clamp method relative to control; method in brief: as §3

T1 sequence (Q12809 whole entry): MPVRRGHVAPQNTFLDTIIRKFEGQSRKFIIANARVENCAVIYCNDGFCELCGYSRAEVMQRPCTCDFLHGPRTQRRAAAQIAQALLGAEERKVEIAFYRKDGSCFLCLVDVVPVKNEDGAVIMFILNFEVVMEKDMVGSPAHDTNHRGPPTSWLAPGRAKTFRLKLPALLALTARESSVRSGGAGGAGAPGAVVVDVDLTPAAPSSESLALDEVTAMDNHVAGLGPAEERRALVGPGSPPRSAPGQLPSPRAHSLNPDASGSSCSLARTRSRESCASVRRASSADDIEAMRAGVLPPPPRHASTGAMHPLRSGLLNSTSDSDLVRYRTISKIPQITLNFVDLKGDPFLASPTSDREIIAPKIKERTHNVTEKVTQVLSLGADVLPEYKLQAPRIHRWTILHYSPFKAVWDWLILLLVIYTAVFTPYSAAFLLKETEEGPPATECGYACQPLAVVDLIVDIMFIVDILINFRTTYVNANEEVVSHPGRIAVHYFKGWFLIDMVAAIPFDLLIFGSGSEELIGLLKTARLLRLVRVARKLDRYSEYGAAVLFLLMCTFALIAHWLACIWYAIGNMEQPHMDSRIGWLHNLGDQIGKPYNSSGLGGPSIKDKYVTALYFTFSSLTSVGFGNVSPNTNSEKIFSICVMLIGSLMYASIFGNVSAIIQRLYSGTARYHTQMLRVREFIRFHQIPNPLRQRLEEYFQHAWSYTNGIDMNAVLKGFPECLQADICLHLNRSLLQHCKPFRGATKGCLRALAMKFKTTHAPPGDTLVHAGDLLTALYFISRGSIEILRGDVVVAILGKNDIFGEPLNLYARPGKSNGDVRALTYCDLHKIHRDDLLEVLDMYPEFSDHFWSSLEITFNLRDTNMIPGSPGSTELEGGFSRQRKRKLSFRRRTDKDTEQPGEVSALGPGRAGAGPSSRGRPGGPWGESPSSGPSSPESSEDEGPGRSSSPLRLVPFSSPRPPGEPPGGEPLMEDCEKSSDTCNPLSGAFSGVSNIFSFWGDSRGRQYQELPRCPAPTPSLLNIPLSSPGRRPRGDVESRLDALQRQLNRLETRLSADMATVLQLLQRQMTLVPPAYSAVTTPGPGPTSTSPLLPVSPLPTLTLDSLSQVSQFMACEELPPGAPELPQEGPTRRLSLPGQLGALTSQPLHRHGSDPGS

| SMILES | inhibition at 1 µM [1] [%] | inhibition at 10 µM [2] [%] | inhibition [3] | IC50 [4] [nM] | inhibition [5] [%] | inhibition [6] [%] |
| --- | --- | --- | --- | --- | --- | --- |
| C/C=C(/C)C(=O)O[C@H]1C(C)=C[C@@]23C(=O)[C@@H](C=C(C)[C@@H](O)[C@]12O)[C@H]1[C@@H](C[C@H]3C)C1(C)C | 1.8 | 7.9 | Dose-dependent effect | 12100 | 52.3 | 23.8 |
| CC(=O)O[C@@H]1[C@@H](O)[C@@H](OC(C)=O)/C(C)=C/[C@H]2[C@@H](OC(=O)c3ccccc3)[C@@H](C)C[C@]2(O)[C@@H](OC(C)=O)[C@@H](C)/C=C/C1(C)C |  |  |  |  | 26.8 | 16 |
| CC(=O)O[C@@H]1[C@@H](OC(C)=O)C(C)(C)/C=C/[C@H](C)[C@H](O)[C@@]2(OC(C)=O)C[C@H](C)[C@H](OC(=O)c3ccccc3)[C@@H]2/C=C(\C)[C@@H]1OC(C)=O | 11.2 | 22.7 | Dose-dependent effect | 3400 | 66 | 27.2 |
| CC(=O)OCC(=O)O[C@@H]1[C@H]2[C@@H](OC(=O)c3ccccc3)[C@@H](C)C[C@]2(O)[C@@H](OC(C)=O)[C@]2(C)C[C@@]1(OC(C)=O)C[C@H]1C(=O)C(C)(C)C[C@@H]12 |  |  |  |  | 28.6 | 17.7 |
| C/C=C(\C)C(=O)O[C@H]1/C(C)=C/[C@H]2[C@@H](OC(=O)c3ccccc3)[C@@H](C)C[C@]2(O)[C@@H](OC(=O)/C(C)=C/C)[C@@H](C)/C=C/C(C)(C)[C@H](OC(C)=O)[C@H]1OC(C)=O |  |  |  |  | 35.7 | 23.5 |
| CC(=O)O[C@@H]1[C@@H](OC(C)=O)C(C)(C)/C=C/[C@H](C)[C@H](OC(C)=O)[C@@]2(O)C[C@H](C)[C@H](OC(=O)c3ccccc3)[C@@H]2/C=C(\C)[C@@H]1O |  |  |  |  | 66.6 | 16.8 |
| C/C=C(/C)C(=O)OCC1(C)[C@H]2[C@@H]3C=C(C)[C@@H](O)[C@]4(O)[C@@H](OC(=O)/C(C)=C\C)C(C)=C[C@]4(C3=O)[C@H](C)C[C@H]21 (stereo partly specified) | 11.2 | 55.4 | Dose-dependent effect | 1450 | 80.4 | 43.9 |
| C/C=C(\C)C(=O)O[C@H]1[C@@H](C)/C=C/C(C)(C)[C@H](OC(C)=O)[C@@H](OC(C)=O)[C@@H](O)/C(C)=C/[C@H]2[C@@H](OC(=O)c3ccccc3)[C@@H](C)C[C@@]21O |  |  |  |  | 60.8 | 15.3 |
| CC(=O)O[C@H]1[C@@H](C)/C=C/C(C)(C)[C@H](O)[C@@H](O)[C@@H](O)/C(C)=C/[C@H]2[C@@H](OC(=O)c3ccccc3)[C@@H](C)C[C@@]21O |  |  |  |  | 25.7 | 15.7 |
| CC(=O)O[C@H]1/C(C)=C/[C@H]2[C@@H](OC(=O)c3ccccc3)[C@@H](C)C[C@]2(O)[C@@H](OC(C)=O)[C@@H](C)/C=C/C(C)(C)[C@H](O)[C@H]1O |  |  |  |  | 23.5 | 11.2 |
| CC(=O)O[C@@H]1[C@@H](OC(C)=O)C(C)(C)/C=C/[C@H](C)[C@H](OC(C)=O)[C@@]2(O)C[C@H](C)[C@H](OC(=O)c3ccccc3)[C@@H]2/C=C(\C)[C@@H]1OC(C)=O | 13.2 | 24 | Dose-dependent effect | 1690 | 83.4 | 33.8 |
| C/C=C(/C)C(=O)OCC1(C)[C@H]2[C@@H]3C=C(COC(C)=O)[C@@H](O)[C@]4(O)[C@@H](OC(=O)/C(C)=C\C)C(C)=C[C@]4(C3=O)[C@H](C)C[C@H]21 (stereo partly specified) |  |  |  |  | 45.1 | 16.4 |
| C/C=C(\C)C(=O)O[C@H]1/C(C)=C/[C@H]2[C@@H](OC(=O)c3ccccc3)[C@@H](C)C[C@]2(O)[C@@H](OC(C)=O)[C@@H](C)/C=C/C(C)(C)[C@H](OC(C)=O)[C@H]1OC(C)=O | 6.5 | 24.4 | Dose-dependent effect | 1600 | 85 | 38.5 |
| CC(=O)O[C@@H]1C[C@@H](OC(C)=O)C(C)(C)/C=C/[C@H](C)[C@H](OC(C)=O)[C@@]2(O)C[C@H](C)[C@H](OC(=O)c3ccccc3)[C@@H]2/C=C/1C [EUPHORNIN] | 3.3 | 19 | Dose-dependent effect | 2630 | 78.7 | 31.1 |
| CCCNCC(O)COc1ccccc1C(=O)CCc1ccccc1 (stereo unspecified) |  |  |  |  |  | 60.6 to 94.2 |
| C/C=C(\C)C(=O)O[C@@H]1C[C@@H](OC(C)=O)C(C)(C)/C=C/[C@H](C)[C@H](OC(C)=O)[C@@]2(O)C[C@H](C)[C@H](OC(=O)c3ccccc3)[C@@H]2/C=C/1C | 10.8 | 24.9 | Dose-dependent effect | 1310 | 88.7 | 35.5 |
| C=C1CC[C@@H](OC(=O)/C=C/c2ccccc2)C(C)(C)/C=C/[C@H](C)C(=O)[C@@]2(O)C[C@H](C)[C@H](OC(=O)/C=C/c3ccccc3)[C@@H]2[C@H]1OC(C)=O |  |  |  |  | 23.7 | 22.2 |
